The source made the active and inactive calls. The rule behind the calls is not given here.
Legend:
[1] = test system: Rattus norvegicus; experiment: Anti-cold allodynia effect in Sprague-Dawley rat CCI model assessed as duration of paw withdrawal 100 mg/kg, ip after 2 hr; format: functional; details: route intraperitoneal
Method in brief: (§1)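 CCI by sciatic nerve ligation under pentobarbital (65 mg/kg i.p.). Rats tested at baseline and 9 days post-surgery; those with allodynia dosed i.p. 100 mg/kg, vehicle 30% v/v PEG 400 in water. Acetone (100-200 µL) misted on midplantar affected paw; withdrawal duration recorded, three samples averaged, at least 3 min apart; n = 4.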

[2] = test system: Mus musculus; experiment: Analgesic activity in Swiss Albino mouse assessed as inhibition of acetic acid-induced writhing responses at 100 mg/kg, ip; format: functional; details: route intraperitoneal
Method in brief: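 Mice in groups of six dosed i.p. at 100 mg/kg, controls receiving 30% v/v PEG 400 in water. Writhing induced by i.p. 0.1 mL of 3% v/v acetic acid 1 h after drug. Writhes (abdominal stretch with at least one hind limb extended) counted over 30 min; % inhibition calculated. Mean ± SEM, Student's t test.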

[3] = test system: Rattus norvegicus; experiment: Anti-cold allodynia effect in Sprague-Dawley rat CCI model assessed as duration of paw withdrawal 100 mg/kg, ip after 1.5 hr; format: functional; details: route intraperitoneal; method in brief: as §1
[4] = test system: Mus musculus; experiment: Anticonvulsant activity in Swiss Albino mouse at 30 mg/kg, ip after 0.5 hr by scSTY test; format: functional, organism-based; set-up: dose 30 mg/kg
Method in brief: (§2)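 Mice (Swiss, 20-25 g) given i.p. doses of 30, 100 and 300 mg/kg under ADD program protocols, three per group, examined at 0.5 and 4 h in MES, scPTZ, scSTY or scPIC seizure tests. Value is the minimum dose protecting half or more of the mice.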

[5] = test system: Rattus norvegicus; experiment: Anti-dynamic allodynia effect in Sprague-Dawley rat SNL model assessed as latency to paw withdrawal 100 mg/kg, ip after 2.5 hrs; format: functional; details: route intraperitoneal
Method in brief: (§3)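 Left L5 spinal nerve ligation rats, tested preoperatively and 9 days postoperatively, then given 100 mg/kg i.p. (vehicle 30% v/v PEG 400 in water). After 10 min acclimatization, plantar surface of affected paw stroked mildly with a cotton-bud; paw lift response recorded. n = 4; retested 0.5-2.5 h post-dose.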

[6] = test system: Rattus norvegicus; experiment: Anti-dynamic allodynia effect in Sprague-Dawley rat SNL model assessed as latency to paw withdrawal 100 mg/kg, ip after 1 hr; format: functional; details: route intraperitoneal; method in brief: as §3
[7] = test system: Rattus norvegicus; experiment: Anti-cold allodynia effect in Sprague-Dawley rat SNL model assessed as duration of paw withdrawal 100 mg/kg, ip after 2 hrs; format: functional; details: route intraperitoneal
Method in brief: (§4)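 Left L5 spinal nerve ligation under pentobarbital (65 mg/kg i.p.). Allodynic rats dosed i.p. 100 mg/kg, vehicle 30% v/v PEG 400 in water. Acetone (100-200 µL) misted onto midplantar affected paw after 10 min acclimatization; paw withdrawal duration, mean of three samples at least 3 min apart; n = 4 rats.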

[8] = test system: Mus musculus; experiment: Anticonvulsant activity in Swiss Albino mouse at 30 mg/kg, ip after 4 hrs by scPIC test; format: functional, organism-based; set-up: dose 30 mg/kg; method in brief: as §2
[9] = test system: Mus musculus; experiment: Neurotoxicity in Swiss Albino mouse at 300 mg/kg, ip after 4 hrs by rotarod test; format: functional, organism-based; set-up: dose 300 mg/kg
Method in brief: (§5)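 Swiss mice (20-25 g) are trained on an accelerating rotorod (10 rpm, 3.2 cm rod), then injected i.p. at 30, 100 or 300 mg/kg, with three per group. Neurotoxicity means failure to keep equilibrium for at least 1 min in each of three trials, checked at 0.5 and 4 h. The value reported is the minimum dose affecting half or more of the mice.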

[10] = test system: Rattus norvegicus; experiment: Anti-dynamic allodynia effect in Sprague-Dawley rat SNL model assessed as latency to paw withdrawal 100 mg/kg, ip after 0.5 hr; format: functional; details: route intraperitoneal; method in brief: as §3
[11] = test system: Rattus norvegicus; experiment: Anti-cold allodynia effect in Sprague-Dawley rat SNL model assessed as duration of paw withdrawal 100 mg/kg, ip after 2.5 hrs; format: functional; details: route intraperitoneal; method in brief: as §4
[12] = test system: Rattus norvegicus; experiment: Anti-cold allodynia effect in Sprague-Dawley rat SNL model assessed as duration of paw withdrawal 100 mg/kg, ip after 1 hrs; format: functional; details: route intraperitoneal; method in brief: as §4
[13] = test system: Mus musculus; experiment: Anticonvulsant activity in Swiss Albino mouse at 30 mg/kg, ip after 0.5 hr by scPIC test; format: functional, organism-based; set-up: dose 30 mg/kg; method in brief: as §2
[14] = test system: Mus musculus; experiment: Neurotoxicity in Swiss Albino mouse at 300 mg/kg, ip after 0.5 hr by rotarod test; format: functional, organism-based; set-up: dose 300 mg/kg; method in brief: as §5
[15] = test system: Rattus norvegicus; experiment: Anti-cold allodynia effect in Sprague-Dawley rat CCI model assessed as duration of paw withdrawal 100 mg/kg, ip after 2.5 hr; format: functional; details: route intraperitoneal; method in brief: as §1
[16] = test system: Rattus norvegicus; experiment: Anti-cold allodynia effect in Sprague-Dawley rat SNL model assessed as duration of paw withdrawal 100 mg/kg, ip after 0.5 hr; format: functional; details: route intraperitoneal; method in brief: as §4
[17] = test system: Rattus norvegicus; experiment: Anti-dynamic allodynia effect in Sprague-Dawley rat SNL model assessed as latency to paw withdrawal 100 mg/kg, ip after 2 hrs; format: functional; details: route intraperitoneal; method in brief: as §3
[18] = test system: Rattus norvegicus; experiment: Anti-cold allodynia effect in Sprague-Dawley rat SNL model assessed as duration of paw withdrawal 100 mg/kg, ip after 1.5 hrs; format: functional; details: route intraperitoneal; method in brief: as §4
[19] = test system: Mus musculus; experiment: Anticonvulsant activity in Swiss Albino mouse at 30 mg/kg, ip after 4 hrs by scSTY test; format: functional, organism-based; set-up: dose 30 mg/kg; method in brief: as §2
[20] = test system: Mus musculus; experiment: Anticonvulsant activity in Swiss Albino mouse at 300 mg/kg, ip after 0.5 hr by MES test; format: functional, organism-based; set-up: dose 300 mg/kg; method in brief: as §2
[21] = test system: Rattus norvegicus; experiment: Effect on spontaneous pain in Sprague-Dawley rat SNL model assessed as duration of paw withdrawal at 100 mg/kg, ip after 2.5 hrs; format: functional; details: route intraperitoneal
Method in brief: (§6)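 Rats underwent left L5 spinal nerve ligation (Kim and Chung) under i.p. pentobarbital (65 mg/kg). Spontaneous pain is recorded for 5 min after 10 min acclimatization, as cumulative duration the ipsilateral paw is lifted, excluding locomotor lifts. Dosing is 100 mg/kg i.p. in 30% v/v PEG 400/water, with testing at 0.5–2.5 h. Four rats, mean ± SEM versus predrug, one-way ANOVA with Bonferroni.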

[22] = test system: Rattus norvegicus; experiment: Effect on spontaneous pain in Sprague-Dawley rat SNL model assessed as duration of paw withdrawal at 100 mg/kg, ip after 2 hrs; format: functional; details: route intraperitoneal; method in brief: as §6
[23] = test system: Mus musculus; experiment: Anticonvulsant activity in Swiss Albino mouse at 300 mg/kg, ip after 4 hrs by scSTY test; format: functional, organism-based; set-up: dose 300 mg/kg; method in brief: as §2
[24] = test system: Mus musculus; experiment: Anticonvulsant activity in Swiss Albino mouse at 300 mg/kg, ip after 0.5 hr by scPIC test; format: functional, organism-based; set-up: dose 300 mg/kg; method in brief: as §2
[25] = test system: Mus musculus; experiment: Anticonvulsant activity in Swiss Albino mouse at 300 mg/kg, ip after 0.5 hr by scSTY test; format: functional, organism-based; set-up: dose 300 mg/kg; method in brief: as §2
[26] = test system: Rattus norvegicus; experiment: Effect on spontaneous pain in Sprague-Dawley rat SNL model assessed as duration of paw withdrawal at 100 mg/kg, ip after 1.5 hrs; format: functional; details: route intraperitoneal; method in brief: as §6
[27] = test system: Rattus norvegicus; experiment: Antihyperalgesic effects in Sprague-Dawley rat SNL model assessed as duration of paw withdrawal at 100 mg/kg, ip after 2 hrs, ip; format: functional; details: route intraperitoneal
Method in brief: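 L5 SNL rats (n = 4), dosed 100 mg/kg i.p. (vehicle 30% v/v PEG 400 in water). Pin-prick to midplantar ipsilateral left hindpaw; withdrawal duration, mean of three responses; ≥2 s defined abnormal. Mean ± SEM; one-way ANOVA with Bonferroni versus predrug.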

[28] = test system: Rattus norvegicus; experiment: Effect on spontaneous pain in Sprague-Dawley rat SNL model assessed as duration of paw withdrawal at 100 mg/kg, ip after 0.5 hr; format: functional; details: route intraperitoneal; method in brief: as §6
[29] = test system: Mus musculus; experiment: Neurotoxicity in Swiss Albino mouse at 100 mg/kg, ip after 0.5 hr by rotarod test; format: functional, organism-based; set-up: dose 100 mg/kg; method in brief: as §5
[30] = test system: Mus musculus; experiment: Anticonvulsant activity in Swiss Albino mouse at 100 mg/kg, ip after 4 hrs by scPIC test; format: functional, organism-based; set-up: dose 100 mg/kg; method in brief: as §2

Structure (SMILES) | Activity [1] [s] | inhibition in vivo at 100 mg/kg [2] [%] | Activity [3] [s] | Activity [5] [s] | Activity [6] [s] | Activity [7] [s] | Activity [9] | Activity [10] [s] | Activity [11] [s] | Activity [12] [s] | Activity [15] [s] | Activity [16] [s] | Activity [17] [s] | Activity [18] [s] | Activity [20] | Activity [21] [s] | Activity [22] [s] | Activity [26] [s] | Activity [27] [s] | Activity [28] [s] | also measured
O=C(O)CCCNC(=O)N/N=C/c1ccccc1O | 13.7 | 89 | 11.2 | 11.32 | 14.3 | 25.4 | Active | 11.2 | 28.5 | 27.3 | 12.2 | 22.2 | 11.8 | 26 | inactive |  |  |  |  |  | Activity [4]: Active; Activity [8]: Active; Activity [13]: Active; Activity [14]: inactive; Activity [19]: Active
O=C(O)CCCNC(=O)N/N=C1\C(=O)Nc2ccccc21 |  | 74 |  |  |  | 17.1 | Active |  | 41.2 | 16.3 |  | 11 |  | 22.6 | Active | 9.8 | 0.7 | 0.9 | 19.7 | 1.2 | Activity [23]: inactive; Activity [24]: Active; Activity [25]: inactive; Activity [29]: Active
NC(=O)N1c2ccccc2C=Cc2ccccc21 [CARBAMAZEPINE] | 27.8 |  | 28.9 | 1.65 | 13.4 | 19.4 |  | 14.7 | 20.6 | 11.8 | 21.8 | 13.5 | 1.9 | 7.9 |  | 94.9 | 85.4 | 22.3 | 5.5 | 14.6 | 
CN(C)c1ccc(/C=N/NC(=O)NCCCC(=O)O)cc1 | 17.9 | 93 | 14.4 | 1.82 | 8.8 |  | inactive | 10.7 |  |  | 18.1 |  | 2.9 |  | inactive | 43 | 29.2 | 16.4 | 4.4 | 12.4 | Activity [23]: inactive; Activity [25]: inactive; Activity [13]: Active; Activity [14]: inactive; Activity [30]: Active
NCC1(CC(=O)O)CCCCC1 [GABAPENTIN] | 7.5 |  | 9.3 | 6.53 | 4.6 | 7.6 |  | 1.5 | 6.9 | 9 | 7.2 | 16.7 | 6.6 | 7.8 |  | 10.1 | 9.1 | 10.2 | 9.9 | 29.7 | 
Nc1nnc(-c2cccc(Cl)c2Cl)c(N)n1 [LAMOTRIGINE] | 29.9 |  | 32.4 | 0.64 | 1.6 | 17.3 |  | 1.9 | 18.4 | 9.2 | 23.7 | 19.2 | 0.7 | 21.8 |  | 24.4 | 22.9 | 2.6 | 6.4 | 15.6 | 

— ChEMBL document CHEMBL1139875, “Discovery of 4-aminobutyric acid derivatives possessing anticonvulsant and antinociceptive activities: a hybrid pharmacophore approach” (2007)
